# Bioassay records from PubChem.
# A selection: hits, their analogues and other compounds. The true share with any hit is near 6.6%.
# HEK293 NFkB inh: lowers PMA/ionomycin-induced NF-kB signal in HEK293 cells; HEK-293 NF-kB luciferase reporter, luminescence; inhibition, % at 3 µM; 62,000 compounds, 0.21% hits;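 active = inhibition above the mean of all tested compounds plus 3 SD, cut at about 40% in these data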;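 also: 0% = stimulated DMSO wells and 100% = 10 µM reference inhibitor 5653914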
#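 System: NF-kB luciferase reporter HEK-293 cells | Replication: Single test | Control set: DMSO vs reference inhibitor | Evaluation: % inhibition | Schedule: 1 h pretreatment, 16 h stimulation, 37 °C | Probe or stimulus: PMA with ionomycin | Compound dosing: One dose, 3 µM | Detection: Luciferase luminescence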
# HER2 expr 66K: lowers expression of human Her2 kinase; 65,000 compounds, 0.69% hits; HER2 level % of control, % at 10 µM; SKBR-3 HER2 protein level, AlphaScreen, 18-24 h; active compounds read low;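 active = HER2 level under 5% of the carrier-only control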;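 also: 100% = DMSO carrier and 0% = 500 nM PU-H71 HSP90 inhibitor; lower value means stronger loss of Her2 protein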
# JNK3 inh: blocks human JNK3 kinase activity. P53779. purified JNK3 kinase activity, HTS. inhibition, % at 8 µM. 60,000 compounds, 0.61% hits; in the data active = inhibition above about 17%;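 also: 0% = DMSO and 100% = reference inhibitor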
# Target sequence (P53779 whole entry, looked up): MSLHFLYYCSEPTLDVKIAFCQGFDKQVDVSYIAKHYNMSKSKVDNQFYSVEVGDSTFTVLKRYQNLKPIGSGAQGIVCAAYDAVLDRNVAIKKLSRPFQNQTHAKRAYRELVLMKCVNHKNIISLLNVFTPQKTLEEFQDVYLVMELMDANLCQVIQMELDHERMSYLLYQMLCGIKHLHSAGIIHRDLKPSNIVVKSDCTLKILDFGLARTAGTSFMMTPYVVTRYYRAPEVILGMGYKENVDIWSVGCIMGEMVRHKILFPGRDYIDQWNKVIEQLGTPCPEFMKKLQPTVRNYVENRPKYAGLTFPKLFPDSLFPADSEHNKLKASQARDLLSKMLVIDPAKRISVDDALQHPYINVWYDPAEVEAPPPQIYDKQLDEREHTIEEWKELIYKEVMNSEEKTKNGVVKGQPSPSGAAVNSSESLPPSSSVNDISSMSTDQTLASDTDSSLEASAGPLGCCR
# M1 agonist: agonists of M1 muscarinic receptor. CHO-M1 cells, Fluo-4 calcium fluorescence, agonist mode; active compounds read high. B-score at 10 µM. 64,000 compounds, 3% hits. AID 626;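 active = fluorescence rise, raw or as B-score row- and column-corrected plate score, outside the 99.7% band of its plate's samples, either direction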
# BAP1 block: human BAP1 deubiquitinase inhibition; Q92560; recombinant BAP1, Ub-AMC hydrolysis fluorescence kinetic; active compounds read low; calls only at 20 µM; 72,000 compounds, 0.48% hits; AID 436;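 active = activity remaining at or below 50% of control, provided the compound also passes the data quality filters; inactive = the rest, including low values that fail the filters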;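 also: 100% = DMSO wells rate and 0% = substrate alone blank rate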
# M1 antagonist: antagonists of rat M1 muscarinic receptor; P08482; CHO-M1 cells, Fluo-4 calcium, ACh EC80 antagonist mode; active compounds read low; B-score at 10 µM; 64,000 compounds, 3.4% hits;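 active = calcium fluorescence response, raw or row-and-column corrected B-score, differing from the plate sample mean either way at a set confidence level, mostly lower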
# M1 antag conf: confirmation of rat M1 muscarinic receptor antagonists | shares compounds with M1 antagonist | CHO-M1 cells, Fluo-4 calcium, ACh EC80 antagonism; active compounds read low | calcium response (max-min fluorescence) at 10 µM | 1,700 compounds, 43% hits;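 active = calcium response below the same-plate mean of wells given acetylcholine alone at its 80%-effect dose, minus 3 SD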;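 also: raw fluorescence intensity difference in arbitrary instrument units and not normalized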
# mGluR4 antag: selectivity test for M1 antagonists: human mGluR4 receptor. CHO-mGluR4 calcium flux, Fluo-4 fluorescence, glutamate EC80; active compounds read low. shares compounds with M1 antagonist. fluorescence response (max-min) at 10 µM. 1,700 compounds, 0.9% hits;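 active = fluorescence response below the plate's average for near-maximal glutamate wells, less 3 SD of those wells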;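 also: raw unnormalized fluorescence span taken in the window right after glutamate addition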
# * = called active by the depositor; i = inactive; / = not tested or not shown.
SMILES,HEK293 NFkB inh,HER2 expr 66K,JNK3 inh,M1 agonist,BAP1 block,M1 antagonist,M1 antag conf,mGluR4 antag
c1ccc2[nH]c(CN3CCN(c4ncnc5c4oc4ccccc45)CC3)nc2c1,-0.6,81.9,0.0,2.28,i,0.281,/,/
CCCS(=O)(=O)N1CCCC(C(=O)N2CCN(c3ccccn3)CC2)C1 (configuration not stated),5.3,105.3,-7.4,0.0381,i,-2.57*,525,191
CC1=C(C(=O)Nc2ccccc2C)C(c2ccccc2Cl)NC(=S)N1 (configuration not stated),/,/,/,/,i,/,/,/
CCN1CCN(Cc2cc(=O)oc3cc(C)cc(C)c23)CC1,11.1,114.7,-0.5,-2.06,i,-1.17*,461*,253
O=C(CCCCCN1C(=O)c2ccccc2C1=O)Nc1cccc([N+](=O)[O-])c1,/,/,/,/,i,/,/,/
Brc1cccc(-c2cnc3n2CCCCC3)c1,/,132.5,2.7,-0.594,i,-12*,81.1*,177
Nc1nc2ccccc2n1/N=C/c1ccc(Br)cc1,-11.3,94.1,6.5,-1.02,i,-6.71*,707,220
Cc1ccc2c(CN3CCN(Cc4ccc5c(c4)OCO5)CC3)cc(=O)oc2c1C,-2.5,120.3,-2.0,0.125,i,-2.28*,475*,256
CCN(CC)CCCN1C(=O)c2oc3ccccc3c(=O)c2C1c1cc(OC)ccc1OC (configuration not stated),27.0,69.8,-1.2,-0.918,i,-1.89*,644,270
Nc1ccc(C=Cc2nc3ccc(N)cc3[nH]2)cc1,/,/,/,/,i,/,/,/
CN1CCCN=C1COC(=O)C(O)(c1ccccc1)C1CCCCC1 (configuration not stated),/,112.8,-3.0,0.512,i,-15.7*,25.9*,247
COC(=O)C(C(=O)N1CCN(C)CC1)C1CCCCCC1 (configuration not stated),28.3,88.5,-9.1,-0.411,i,-3.27*,527,228
O=C1CN(C(=O)CN2CCCC2)C(c2ccccc2)c2cc(Br)ccc2N1 (configuration not stated),11.2,122.0,2.0,-0.252,i,-2.8*,473,305
COc1ccc2c(c1)OCCC2=O,/,/,/,/,i,/,/,/
CCOC(=O)c1ccccc1NC(=O)c1ccccc1Cl,/,/,/,/,i,/,/,/
CCc1nc(NC(C)C)c2oc3ccccc3c2n1,4.5,110.9,/,-1.46,/,-0.697,/,/
O=C(CCCc1nc(-c2ccc(Cl)cc2)no1)Nc1cccnc1,24.8,102.1,-6.7,1.39,i,-2.69*,528*,214
Cc1cc(C)nc(NS(=O)(=O)c2ccc(NC(=O)c3cc([N+](=O)[O-])ccc3Cl)cc2)n1,/,/,/,/,i,/,/,/
O=c1c2ccccc2nc(SCc2nc(-c3ccccc3)no2)n1-c1ccc(F)cc1,20.0,96.1,6.8,-1.84,i,-0.424,/,/
O=C(Oc1ccc(C(=S)N2CCCCC2)cc1)c1ccc([N+](=O)[O-])cc1,/,/,/,/,i,/,/,/
CCN(CC(=O)NCCc1ccc(S(N)(=O)=O)cc1)Cc1nc2ccccc2c(=O)[nH]1,13.0,96.3,0.4,0.0301,i,-2*,636,238
CCOC(=O)c1oc2ccccc2c1CSc1nnnn1-c1ccc(C)cc1,16.7,75.7,-3.5,0.378,i,0.759,/,/
Cc1cc2oc(=O)cc(CN3CCN(Cc4ccc5c(c4)OCO5)CC3)c2cc1C,8.8,93.9,-4.1,-0.905,i,-0.557,/,/
CCC1(C)Cc2ccccc2/C(=C/C(=O)N2CCCCC2)N1 (configuration not stated),12.7,73.8,-1.2,-0.786,i,-2.75*,18*,246
COc1ccc2cc(CN(CCO)C(=O)c3ccccc3F)c(=O)[nH]c2c1,17.1,110.5,/,-0.00747,i,-2.73*,670,249
SMILES,HEK293 NFkB inh,HER2 expr 66K,JNK3 inh,M1 agonist,BAP1 block,M1 antagonist,M1 antag conf,mGluR4 antag
CC1=CCC(C(=O)O)C(C(=O)O)C1 (configuration not stated),/,82.7,/,-2.53e-05,/,0.291,/,/
CC(C)(C)n1nc2c(c1NC(=O)c1ccc(F)cc1)CSC2,/,/,/,/,i,/,/,/
O=C(CCCSc1nc2ccccc2s1)Nc1nccs1,12.5,80.9,5.0,-0.0483,i,-2.72*,620,243
Cc1ccc(N(CC(=O)Nc2ccc3c(c2)OCCO3)S(=O)(=O)c2c(C)noc2C)cc1,7.5,68.4,3.9,1.34,i,-3.02*,529,219
COc1ccccc1Nc1nc2ccccc2n1C,-13.6,102.7,-3.1,0.0625,i,-4.39*,489,209
Cn1nc(-c2ccc(Cl)cc2)c2cc(C(=O)NCCCN3CCCC3)sc21,11.3,78.0,-2.6,-0.595,i,-1.73,/,/
O=C(NCCN1CCN(C(=O)c2cccs2)CC1)c1cccs1,10.8,84.5,3.9,-0.602,i,-2.35*,560,234
c1ccc2c(c1)oc1c(N3CCOCC3)ncnc12,3.5,99.7,-1.9,-1.52,i,0.595,/,/
CC(C)C(=O)N1c2ccccc2NC2=C(C(=O)CC(C)(C)C2)C1c1ccc([N+](=O)[O-])cc1 (configuration not stated),/,/,/,/,i,/,/,/
Cc1nn2cc(-c3ccccc3)nc2s1,-12.0,121.8,/,1.39,/,1.21,/,/
CC(C)(C)NC(=O)Cn1ccc(=N)c2ccccc21,-5.9,110.9,-4.1,-0.05,i,-2.46*,476,192
O=C1CC(SCCO)C(=O)N1c1ccc(Oc2ccccc2)cc1 (configuration not stated),10.2,99.7,0.6,0.0204,/,-2.75*,597,252
N#C/C(=C\c1ccc(O)c(O)c1)C(=O)c1ccc(O)c(O)c1,/,/,/,/,i,/,/,/
Cc1cc(C)c2c(CN3CCN(Cc4ccc5c(c4)OCO5)CC3)cc(=O)oc2c1C,16.0,71.7,-1.9,0.0749,i,-6.15*,376*,256
CCOC(=O)N1CCN(C(=O)c2ccc3c(=O)n(Cc4ccc(Cl)cc4)c(=S)[nH]c3c2)CC1,4.1,100.9,/,0.162,i,-0.922,/,/
CCOC(=O)c1ccc(N2C(=O)CC(N3CCN(C/C=C/c4ccccc4)CC3)C2=O)cc1 (configuration not stated),2.2,95.0,3.8,-2.07,i,-3.8*,494*,231
CCN(C(=O)c1cc(Cl)ccc1OC)c1ccccc1,11.2,127.6,-5.3,0.716,i,0.0628,/,/
COc1ccc(N2C(=O)C(Cl)=C(Nc3c(C)n(C)n(-c4ccccc4)c3=O)C2=O)cc1,9.2,79.5,-4.0,-0.00428,i,-3.81*,427*,254
